In ChEMBL document CHEMBL1123557, “N-substituted 1,2,3,4,4a,5,6,10b-octahydrobenzo[f]quinolines and 3-phenylpiperidines: effects on central dopamine and sigma receptors” (J Med Chem, 1987) one finds IC50, Accumulated counts and ED50 data, which are given here for four compounds.

Active and inactive are the calls of the source. The rule behind the calls is not given here.

In one assay the target is D(2) dopamine receptor (Rattus norvegicus, UniProt P61169). As to the kind of experiment: Binding affinity against Dopamine receptor D2 using [3H]spiperone as radioligand. The gist of the method: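 Rat striatal membranes (male Sprague-Dawley, 150–250 g), washed three times in 50 mM Tris-HCl pH 7.7. 0.2–0.4 nM [3H]spiperone with 100 mM NaCl and 3 mM MgCl2, about 2 mg tissue, 15 min at 37 °C. Nonspecific binding defined with 1 μM haloperidol. Bound ligand collected by filtration onto PEI-treated glass fiber filters and counted by scintillation. Competition curves fitted iteratively.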
Sequence of D(2) dopamine receptor (P61169 whole entry): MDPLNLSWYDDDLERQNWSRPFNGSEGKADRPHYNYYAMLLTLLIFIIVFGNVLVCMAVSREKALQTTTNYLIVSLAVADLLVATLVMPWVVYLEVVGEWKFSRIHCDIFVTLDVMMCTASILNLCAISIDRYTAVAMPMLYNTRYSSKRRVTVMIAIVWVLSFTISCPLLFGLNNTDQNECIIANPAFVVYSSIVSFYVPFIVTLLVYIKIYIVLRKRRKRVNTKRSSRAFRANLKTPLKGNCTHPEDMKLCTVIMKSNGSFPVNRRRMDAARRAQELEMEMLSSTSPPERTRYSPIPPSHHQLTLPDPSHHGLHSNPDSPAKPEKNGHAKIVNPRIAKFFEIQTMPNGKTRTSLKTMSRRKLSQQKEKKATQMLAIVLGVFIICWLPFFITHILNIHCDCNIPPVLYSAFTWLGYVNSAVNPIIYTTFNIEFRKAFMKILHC

Assay [1] relates to Rattus norvegicus. Description: post-synaptic dopaminergic effect was assessed by the increase in locomotor activity at 30 min time interval by 133 umol/kg dosage administration. It counts as functional.
For assay [2], the target named is Sigma non-opioid intracellular receptor 1 (Rattus norvegicus, UniProt Q9R0C9). As to the kind of experiment: In vitro for binding affinity against sigma receptor using [3H](+)-3-PPP as radioligand. In short, it runs like this:
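Whole rat brain membranes (male Sprague-Dawley) in 50 mM Tris-HCl pH 8.0. Nonspecific binding defined with 1 μM haloperidol. Rapid filtration onto PEI-treated glass fiber filters, scintillation counting. IC50 from iterative curve fitting.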

Assay [3] is filed under the species Rattus norvegicus. As to the kind of experiment: Effective dose required for DOPA accumulation (presynaptic dopaminergic effect) in rat; I is inactive. It counts as functional, organism-based. In short, it runs like this: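 Male Sprague-Dawley rats (200–300 g); drug in saline given sc. DOPA measured by HPLC with electrochemical detection in each brain area. Dose-response curves used four to six dose levels per substance and area.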

For assay [4], the system named is Rattus norvegicus. Description: post-synaptic dopaminergic effect was assessed by the increase in locomotor activity at 30 min time interval by 200 umol/kg dosage administration. It counts as functional.
Assay [5] has as its system Rattus norvegicus. Description: post-synaptic dopaminergic effect was assessed by the increase in locomotor activity at 30 min time interval by 7 umol/kg dosage administration. It counts as functional.
For assay [6], the system named is Rattus norvegicus. As to the kind of experiment: post-synaptic dopaminergic effect was assessed by the increase in locomotor activity at 30 min time interval by 3.3 umol/kg dosage administration. It counts as functional. In short, it runs like this:
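Test substance dissolved in saline immediately before use, occasionally with a few drops of glacial acetic acid and/or moderate heating; dosing solutions at neutral pH. Locomotor activity is the behavioral read-out of postsynaptic dopamine receptor stimulation.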

Sequence of Sigma non-opioid intracellular receptor 1 (Q9R0C9 whole entry): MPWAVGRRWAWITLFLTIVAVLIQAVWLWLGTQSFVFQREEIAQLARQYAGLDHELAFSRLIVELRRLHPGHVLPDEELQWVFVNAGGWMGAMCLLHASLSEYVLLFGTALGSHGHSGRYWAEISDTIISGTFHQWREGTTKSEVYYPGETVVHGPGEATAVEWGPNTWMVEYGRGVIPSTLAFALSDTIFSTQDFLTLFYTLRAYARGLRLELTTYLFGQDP

With `CN1CCC[C@H](c2cccc(O)c2)C1`, the IC50 on D(2) dopamine receptor stood at 4120 nM; in assay [2], 373 nM. In the assay on Rattus norvegicus [1], this compound had an Accumulated counts of 88.
As to `Oc1cccc([C@@H]2CCCNC2)c1`, the figures for the concentration for half-maximal inhibition (IC50) (on D(2) dopamine receptor; in assay [2]) were 1750 nM and 15600 nM, respectively. Also, in the assay filed under Rattus norvegicus [3], the ED50 entry is “inactive”. The same compound registered an Accumulated counts with Rattus norvegicus [4] of 4.
In the case of `Oc1cccc([C@@H]2CCCN(CCc3ccccc3)C2)c1`, the half-inhibitory concentration (IC50) at D(2) dopamine receptor came out at 44 nM; in assay [2], 16 nM. The compound further had an Accumulated counts in the assay with Rattus norvegicus [5] of 71.
As for `CC(C)N1CCC[C@@H](c2cccc(O)c2)C1`, the figures for the concentration for half-maximal inhibition (IC50) (at D(2) dopamine receptor; in assay [2]) were 355 nM and 208 nM, respectively. Moreover, in the assay on Rattus norvegicus [6], the Accumulated counts turned out to be 38.
